Fh CTSL1 inh: blocks F. hepatica cathepsin L1 in PFM18AAP counter-screen | 0.49% of 300,000 active | recombinant F. hepatica cathepsin L1, Z-Leu-Arg-MCA fluorescence | inhibition, % at 5.96 µM;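 active = inhibition above the mean of all tested compounds plus 3 SD, set per screening campaign, cut at about 17% in these data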;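 note: 0% = plate median of test compound wells and 100% = 1 µM Z-Phe-Ala-diazomethylketone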
UCH37 inh: blocks the human deubiquitinase UCH37; purified proteasome/UCH37, Ub-AMC cleavage fluorescence; AID 588478; inhibition, % (concentration not given with the values); 0.33% of 330,000 active;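 active = mean inhibition over replicate wells above about 20%, limit read from the data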;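 note: 0% = compound-free wells with enzyme and 100% = wells lacking proteasome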
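Schedule: 30 min plus 25 min, room temperature / Material: human UCH37 within purified proteasomes / Technique: AMC fluorescence intensity at 355/460 nm / Buffer or medium: pH 7.4 Tris-HCl (50 mM) with ovalbumin, ATP-MgCl2, DTT / Controls: wells without proteasome as full block, compound-free enzyme plus substrate as uninhibited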
GSTO1 inh: blocks human GSTO1 in RBBP9 counter-screen. P78417. 1.1% of 300,000 active. recombinant GSTO1, activity-based probe fluorescence polarization. inhibition, % at 5.96 µM. AID 1974;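 active = inhibition above the campaign mean inhibition plus 3 SD, cut at about 35% in these data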;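 note: 0% = GSTO1-1 with DMSO and 100% = wells lacking GSTO1-1 enzyme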
HKDC1 inhibitor: inhibitors of human hexokinase HKDC1; Q2TB90; recombinant HKDC1, G6PDH/diaphorase resazurin coupled fluorescence; inhibition, % at 20 µM; 0.16% of 340,000 active; AID 493160;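 active = inhibition above about 35% when tested at 20 µM, limit read from the data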;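 note: plate controls were DMSO wells with enzyme for no effect and DMSO wells lacking enzyme for full effect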
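Test system: Recombinant HKDC1 (HK5) hexokinase enzyme, produced in-house | Input: HKDC1 at 5 µg/mL | Buffer or medium: Tris pH 8.0 buffer with MgCl2, Tween-20, BSA, BME | Schedule: 90 min reaction incubation at room temperature, dark | Technique: Resazurin-to-resorufin fluorescence via G6PDH and diaphorase coupling, 525/613 nm | Controls: DMSO wells with and without enzyme mix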
TDP2 inh: TDP2 (human) inhibition, absorbance primary screen. 0.34% of 370,000 active. inhibition, % at 12.8 µM. recombinant TDP2, T5PNP hydrolysis, p-nitrophenol absorbance 415 nm. O95551;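 active = inhibition above the mean of all tested compounds plus 3 SD, set per campaign, cut at about 25% in these data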;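 note: 0% = DMSO with enzyme and 100% = buffer with substrate but no TDP2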
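Incubation: 2 h at 37 °C; Test system: recombinant human TDP2; Quantity: enzyme 120 nM; Read-out basis: percent inhibition; Medium: 50 mM Tris-HCl pH 7.5 with Mg2+, KCl, DTT, BSA; Repeats: single replicate; Compound: 12.8 µM single point, 1% DMSO; Signal: epi absorbance; Reagent: 5 mM T5PNP chromogenic substrate; Benchmarks: no-enzyme high, DMSO-plus-enzyme low.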
PAD4 FP inh: inhibitors of human PAD4; recombinant PAD4, RCA probe fluorescence polarization; 0.41% of 330,000 active; AID 485272; inhibition, % at 6.36 µM;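 active = percent inhibition above a cutoff equal to the mean of all tested compounds plus 3 SD, cut at about 15% in these data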;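 note: 0% = PAD4 with RCA probe and DMSO and 100% = probe without PAD4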
Target sequence (Q9UM07 whole entry, looked up): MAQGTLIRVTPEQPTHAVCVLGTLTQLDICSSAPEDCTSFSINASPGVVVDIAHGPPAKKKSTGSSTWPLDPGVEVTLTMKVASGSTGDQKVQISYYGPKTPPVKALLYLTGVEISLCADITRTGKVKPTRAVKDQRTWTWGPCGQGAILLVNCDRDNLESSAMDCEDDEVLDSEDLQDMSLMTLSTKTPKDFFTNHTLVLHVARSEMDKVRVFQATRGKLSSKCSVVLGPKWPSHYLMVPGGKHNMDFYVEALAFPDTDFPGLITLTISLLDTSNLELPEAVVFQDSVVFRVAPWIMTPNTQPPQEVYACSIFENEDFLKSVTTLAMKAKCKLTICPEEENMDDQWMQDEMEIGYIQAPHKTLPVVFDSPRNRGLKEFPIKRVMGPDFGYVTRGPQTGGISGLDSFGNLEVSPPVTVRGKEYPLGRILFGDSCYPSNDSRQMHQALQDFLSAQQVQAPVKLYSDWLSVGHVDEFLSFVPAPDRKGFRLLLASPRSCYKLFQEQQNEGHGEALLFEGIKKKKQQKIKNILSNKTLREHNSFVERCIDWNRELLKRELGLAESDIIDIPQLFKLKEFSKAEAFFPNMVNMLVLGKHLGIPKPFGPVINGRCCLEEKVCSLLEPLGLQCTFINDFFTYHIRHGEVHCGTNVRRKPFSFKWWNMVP
HKDC1 act conf2: HKDC1 (human) activation, single-dose confirmed; shares compounds with HKDC1 inhibitor; recombinant HKDC1, G6PDH/diaphorase resazurin fluorescence; stronger effect = lower value; inhibition, % at 20 µM; 14% of 740 active;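 active = inhibition at or below a set negative limit, negative inhibition meaning the enzyme was activated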
Starred values were filed as active, the others as inactive; i = inactive; . = no result given. Hits are enriched below; roughly 1.6% of the tested compounds scored in any of these assays.

SMILES	Fh CTSL1 inh	UCH37 inh	GSTO1 inh	HKDC1 inhibitor	TDP2 inh	PAD4 FP inh	HKDC1 act conf2
COc1ccc(-c2noc3c2-c2nc(-c4ccccc4C)sc2CC3)cc1	0	-2	1	6	3	-3	.
Cc1ccc(Sc2ccc(/C=C3/C(=O)NN(c4ccccc4)C3=O)o2)cc1	-2	14	17	35*	-20	-1	20
Cc1ccc2[nH]c3ccccc3c(=O)c2c1	-2	i	-5	-2	0	2	.
Cc1scc(C(=O)NN=Cc2ccc(Cl)s2)c1C	.	2	.	.	.	.	.
Cc1nc2c(C)cccc2cc1C(=O)NN=Cc1ccc(C(=O)O)cc1	.	3	.	.	.	.	.
Cc1cccc(N(Cc2cc(=O)[nH]c3ccccc23)C(=O)C(C)C)c1	3	3	3	-3	-3	-2	.
COc1ccc2cc(CCNC(=O)c3ccc(S(=O)(=O)N4CCCC4)cc3)c(=O)[nH]c2c1	-1	5	-13	33	-10	6	60
CCOc1ccc2c(c1)C(NC(C)=O)C(=O)N2CCN1CCOCC1 (centres undefined)	.	12	.	82*	15	.	61
O=C(/C=C/c1ccccc1)c1ccc2c(c1)OCCCCO2	4	3	-8	12	-8	0	.
CON=C(Cn1ncc(NC2CCCCC2)c(Br)c1=O)c1ccc(Cl)cc1	.	1	.	.	.	.	.
CCN(CC)c1ccc(C=NNc2nc(C)cc(C)n2)c(O)c1	.	3	.	.	.	.	.
COc1ccc(NS(=O)(=O)c2cccc(C(=O)NNC(=O)c3cc(C)oc3C)c2)cc1	0	1	4	-8	-14	-8	.
O=[N+]([O-])c1ccc(Sc2nc3ccccc3o2)c([N+](=O)[O-])c1	-6	8	12	35*	-1	49*	30
CC1(C)C(=O)Nc2ccccc2N1C(=O)COC(=O)c1cc(Cl)cc(Cl)c1	.	2	.	-41	0	-5	-50*
O=C(OCC(=O)N1CCN(C(=O)c2ccco2)CC1)c1cc(-c2ccccc2)nc2ccccc12	-7	-4	3	37*	-8	-3	-23
CC1=NN(c2ccccc2)C(=O)/C1=C/N(C)C	4	6	8	-2	10	-10	.
CC(CC(=O)NC1CCCCC1)=NNC(=O)Cc1ccc(-c2ccccc2)cc1	.	2	.	.	.	.	.
O=C(NNC(=S)Nc1ccc(Cl)c(Cl)c1)c1ccccn1	4	4	-3	-57	-3	0	-74*
O=C(NN=Cc1cccnc1)NC12CC3CC(CC(C3)C1)C2	.	6	.	.	.	.	.
CC(=NNC(=S)N1CC2CCC(CC2)C1)c1ccncn1	.	.	.	-54	3	.	-61*
CCN1C(=O)/C(=C\N(C)C)SC1=NS(=O)(=O)c1ccccc1	.	11	.	.	.	.	.
Cc1c(NC(=O)C(C)OC(=O)c2sc3ccccc3c2Cl)c(=O)n(-c2ccccc2)n1C (centres undefined)	-4	4	-2	-9	9	2	.
COc1cccc(NC(=O)CSc2ccc(-c3ccco3)nn2)c1	0	0	0	11	1	-5	.
CCOc1ccc2c(ccc(/C=C/c3cc(C)c4cccnc4c3O)[n+]2C)c1	.	.	.	46*	.	.	8
CCc1nc2c(c(=O)c3ccccc3n2C)c(=O)n1-c1ccc(F)cc1	-2	6	5	48*	11	4	73
SMILES	Fh CTSL1 inh	UCH37 inh	GSTO1 inh	HKDC1 inhibitor	TDP2 inh	PAD4 FP inh	HKDC1 act conf2
Cc1ccc(/C=C/c2nc3sc(C(=O)O)c(C)c3c(=O)[nH]2)cc1[N+](=O)[O-]	1	3	4	47*	-13	2	-27
Cc1ccc(NC(=O)CC2SC(=Nc3nccs3)N(C)C2=O)cc1C (centres undefined)	.	2	.	.	.	.	.
NS(=O)(=O)c1ccc(NCc2c(F)cccc2Cl)cc1	.	7	.	7	15	.	.
Cn1c(C(=O)N2CCCC2)cc2c(=O)n(C)c3ccccc3c21	.	.	.	2	-1	.	.
CC1=NOC(=O)/C1=C\c1ccc(-c2ccc(Br)cc2)o1	.	4	.	42*	10	.	12
O=C(CSc1n[nH]c(=O)[nH]c1=O)NN=Cc1ccccc1O	.	2	.	.	.	.	.
CCOc1cccc(-c2c(C(=O)NN=C(C)c3ccncc3)nnn2-c2nonc2N)c1	.	2	.	.	.	.	.
CCCCC1=CC2=CC(=O)C(C)(OC(=O)CCC(=O)OC)C(=O)C2=CO1 (centres undefined)	-3	.	8	.	.	-7	.
O=C(NCCc1ccc(Cl)cc1)c1ccc(=O)[nH]c1	-1	1	-3	-1	2	1	.

Compound activity deposited in PubChem by several laboratories.
